Measurements as given in ChEMBL document CHEMBL1138855, “Topomimetics of amphipathic beta-sheet and helix-forming bactericidal peptides neutralize lipopolysaccharide endotoxins” (J Med Chem, 2006).
Active and inactive are the calls of the source. The rule behind the calls is not given here.

How the values were obtained:
[1] = test system: Pseudomonas aeruginosa; experiment: Antibacterial activity against Pseudomonas aeruginosa assessed as LPS neutralisation by LAL assay; type: functional, organism-based
Outline: (§1)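 LPS was used at 0.04 units: 0.01 ng for E. coli 055:B5, 0.01 ng for E. coli 0111:B4, 0.003 ng for K. pneumoniae, 0.01 ng for P. aeruginosa, 0.03 ng for S. typhimurium and 0.03 ng for S. marcescens. IC50 came from sigmoidal fits of dose-response curves.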

[2] = test system: Escherichia coli; experiment: Antibacterial activity against Escherichia coli 055:B5 assessed as LPS neutralisation by LAL assay; type: functional, organism-based; outline: as §1
[3] = test system: Klebsiella pneumoniae; experiment: Antibacterial activity against Klebsiella pneumoniae assessed as LPS neutralisation by LAL assay at 5 uM; type: functional, organism-based
[4] = test system: Salmonella typhimurium; experiment: Antibacterial activity against Salmonella Typhimurium assessed as LPS neutralisation by LAL assay; type: functional, organism-based, Salmonella enterica subsp. enterica serovar Typhimurium; details: Salmonella enterica; outline: as §1
[5] = test system: Escherichia coli; experiment: Antibacterial activity against Escherichia coli 0111:B4 assessed as LPS neutralisation by LAL assay; type: functional, organism-based; outline: as §1
[6] = test system: Klebsiella pneumoniae; experiment: Antibacterial activity against Klebsiella pneumoniae assessed as LPS neutralisation by LAL assay; type: functional, organism-based; outline: as §1
[7] = test system: Serratia marcescens; experiment: Antibacterial activity against Serratia marcescens assessed as LPS neutralisation by LAL assay; type: functional, organism-based; outline: as §1
[8] = test system: Pseudomonas aeruginosa; experiment: Antibacterial activity against Pseudomonas aeruginosa assessed as LPS neutralisation at 5 uM by LAL assay; type: functional, organism-based
[9] = test system: Mus musculus; experiment: Survival of Salmonella LPS-challenged C57/BL6 mouse at 50 mg/kg, ip after 120 hrs relative to control; type: functional; details: route intraperitoneal
Outline: (§2)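 Male C57/BL6 mice (n = 4–8/group) received a lethal LPS dose: 500 µg for E. coli 0111:B4, 600 µg for E. coli 055:B5 and 600 µg for Salmonella. LPS was premixed with compound in 2% DMSO v/v for 30 min, then injected i.p. Controls got DMSO alone or compound alone. Survival was followed for up to 120 h, and mean survival time was compared by Student's t-test.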

[10] = test system: Mus musculus; experiment: Survival of Escherichia coli 0111:B4 LPS-challenged C57/BL6 mouse at 50 mg/kg, ip after 120 hrs relative to control; type: functional; details: route intraperitoneal; outline: as §2
[11] = test system: Mus musculus; experiment: Survival of Escherichia coli 055:B5 LPS-challenged C57/BL6 mouse at 5 mg/kg, ip after 120 hrs relative 10 control; type: functional, organism-based; parameters: dose 5 mg/kg; outline: as §2
[12] = test system: Serratia marcescens; experiment: Antibacterial activity against Serratia marcescens assessed as LPS neutralisation by LAL assay at 5 uM; type: functional, organism-based
[13] = test system: Salmonella typhimurium; experiment: Antibacterial activity against Salmonella Typhimurium assessed as LPS neutralisation by LAL assay at 5 uM; type: functional, organism-based; details: Salmonella enterica subsp. enterica serovar Typhimurium
[14] = test system: Escherichia coli; experiment: Antibacterial activity against Escherichia coli 0111:B4 assessed as LPS neutralisation at 5 uM by LAL assay; type: functional, organism-based
[15] = test system: Mus musculus; experiment: Survival of Escherichia coli 055:B5 LPS-challenged C57/BL6 mouse at 50 mg/kg, ip after 120 hrs relative to control; type: functional; details: route intraperitoneal; outline: as §2
[16] = test system: Escherichia coli; experiment: Antibacterial activity against Escherichia coli 055:B5 assessed as LPS neutralisation at 5 uM by LAL assay; type: functional, organism-based

| Compound | IC50 [1] [nM] | IC50 [2] [nM] | Activity [3] | IC50 [4] [nM] | IC50 [5] [nM] | IC50 [6] [nM] | IC50 [7] [nM] | Activity [8] | survival at 50 mg/kg [9] [%] | survival at 50 mg/kg [10] [%] | Activity [11] | Activity [12] | Activity [13] | Activity [14] | survival at 50 mg/kg [15] [%] | Activity [16] |
| --- | --- | --- | --- | --- | --- | --- | --- | --- | --- | --- | --- | --- | --- | --- | --- | --- |
| C=CCc1cc2c(OCC(=O)NCCN(C)C)c(c1)Cc1cc(CC(=C)C)cc(c1OCC(=O)NCCN(C)C)Cc1cc(CC=C)cc(c1OCC(=O)NCCN(C)C)Cc1cc(CC(=C)C)cc(c1OCC(=O)NCCN(C)C)C2 | > 5000 | 3600 | inactive | > 5000 | 4700 |  |  |  |  |  |  |  |  |  |  |  |
| CC(C)(C)c1cc2c(OCCCCN)c(c1)Cc1cc(C(C)(C)C)cc(c1OCCCCN)Cc1cc(C(C)(C)C)cc(c1OCCCCN)Cc1cc(C(C)(C)C)cc(c1OCCCCN)C2 | 500 | 1300 |  | 200 | 100 | 500 | 4500 |  |  |  |  |  |  |  |  |  |
| CC(C)(C)c1cc2c(OCC(=O)NCCN)c(c1)Cc1cc(C(C)(C)C)cc(c1OCC(=O)NCCN)Cc1cc(C(C)(C)C)cc(c1OCC(=O)NCCN)Cc1cc(C(C)(C)C)cc(c1OCC(=O)NCCN)C2 | 800 | 900 |  | 600 | 1600 | 300 | 1500 |  |  |  |  |  |  |  |  |  |
| CCCc1cc2c(OCC(=O)NCCN(C)C)c(c1)Cc1cc(CC(C)C)cc(c1OCC(=O)NCCN(C)C)Cc1cc(CCC)cc(c1OCC(=O)NCCN(C)C)Cc1cc(CC(C)C)cc(c1OCC(=O)NCCN(C)C)C2 | > 5000 | 3800 |  | 3100 | 3700 | 2100 |  |  |  |  |  |  |  |  |  |  |
| CCCc1cc2c(OCC(=O)NCCN(C)C)c(c1)Cc1cc(CCC)cc(c1OCC(=O)NCCN(C)C)Cc1cc(CCC)cc(c1OCC(=O)NCCN(C)C)Cc1cc(CCC)cc(c1OCC(=O)NCCN(C)C)C2 |  | 4400 |  | 4100 | > 5000 | 80 |  | inactive |  |  |  |  |  |  |  |  |
| CC(C)CCOc1c2cc(CCC(=O)NCCN(C)C)cc1Cc1cc(CCC(=O)NCCN(C)C)cc(c1OCCC(C)C)Cc1cc(CCC(=O)NCCN(C)C)cc(c1OCCC(C)C)Cc1cc(CCC(=O)NCCN(C)C)cc(c1OCCC(C)C)C2 |  | > 5000 |  | 3200 | > 5000 | 2400 |  | inactive |  |  |  |  |  |  |  |  |
| CC(C)(C)c1cc2c(OCc3cn(CCN)nn3)c(c1)Cc1cc(C(C)(C)C)cc(c1OCc1cn(CCN)nn1)Cc1cc(C(C)(C)C)cc(c1OCc1cn(CCN)nn1)Cc1cc(C(C)(C)C)cc(c1OCc1cn(CCN)nn1)C2 | 2600 | 50 |  | 1100 | 2200 | 1000 | > 5000 |  | 100 | 25 | inactive |  |  |  |  |  |
| CC(C)(C)c1cc2c(OCc3cn(CCN)nn3)c(c1)Cc1cc(C(C)(C)C)cc(c1OCc1cn(CCN)nn1)Cc1cc(OCc3cnnn3CCN)cc(c1C(C)(C)C)Cc1cc(C(C)(C)C)cc(c1OCc1cn(CCN)nn1)C2 | 1000 | 600 |  |  | 1500 | 900 |  |  |  |  |  | inactive | inactive |  |  |  |
| N=C(N)NCCOc1c2cccc1Cc1cccc(c1O)Cc1cccc(c1OCC(=O)NC(=N)N)Cc1cccc(c1O)C2 |  | 4100 | inactive | > 5000 | 3900 |  |  | inactive |  |  |  |  |  |  |  |  |
| CC(C)CCOc1c2cccc1Cc1cc(CCCOS(=O)(=O)O)cc(c1O)Cc1cccc(c1OCCC(C)C)Cc1cc(CCCOS(=O)(=O)O)cc(c1O)C2 |  | 5000 |  |  | 5000 | 2100 | 4200 | inactive |  |  |  |  | inactive |  |  |  |
| NCCNC(=O)COc1c2cccc1Cc1cccc(c1O)Cc1cccc(c1OCC(=O)NCCN)Cc1cccc(c1O)C2 |  | > 5000 | inactive | > 5000 |  |  |  | inactive |  |  |  |  |  | inactive |  |  |
| CC(C)(C)c1cc2c(O)c(c1)Cc1cc(C(C)(C)C)cc(c1OCCNC(=N)N)Cc1cc(C(C)(C)C)cc(c1O)Cc1cc(C(C)(C)C)cc(c1OCCN)C2 |  | 4100 | inactive | 2600 | > 5000 |  |  | inactive |  |  |  |  |  |  |  |  |
| CC(C)(C)c1cc2c(O)c(c1)Cc1cc(C(C)(C)C)cc(c1OCCNC(=N)N)Cc1cc(C(C)(C)C)cc(c1O)Cc1cc(C(C)(C)C)cc(c1OCCNC(=N)N)C2 |  | > 5000 | inactive | 4400 |  |  |  | inactive |  |  |  |  |  |  |  |  |
| CC(C)CCOc1c2cccc1Cc1cc(CCCOP(=O)(O)O)cc(c1O)Cc1cccc(c1OCCC(C)C)Cc1cc(CCCOP(=O)(O)O)cc(c1O)C2 |  | > 5000 | inactive |  |  |  |  | inactive |  |  |  |  | inactive | inactive |  |  |
| CC(C)(C)c1cc2c(OCCCCN)c(c1)Cc1cc(C(C)(C)C)cc(c1OCCCCNC(=N)N)Cc1cc(C(C)(C)C)cc(c1OCCCCNC(=N)N)Cc1cc(C(C)(C)C)cc(c1OCCCCNC(=N)N)C2 | 800 | 100 |  | 600 | 400 | 500 | 3200 |  |  |  |  |  |  |  |  |  |
| CN(C)CCNC(=O)COc1c2cc(C(C)(C)C)cc1Cc1cc(C(C)(C)C)cc(c1OCC(=O)NCCN(C)C)Cc1cc(C(C)(C)C)cc(c1OCC(=O)NCCN(C)C)Cc1cc(C(C)(C)C)cc(c1OCC(=O)NCCN(C)C)C2 | > 5000 | > 5000 |  | 600 | 1400 | 1500 | 3400 |  |  |  |  |  |  |  |  |  |
| CC(C)Cc1cc2c(OCC(=O)NCCN(C)C)c(c1)Cc1cc(CC(C)C)cc(c1OCC(=O)NCCN(C)C)Cc1cc(C(C)C)cc(c1OCC(=O)NCCN(C)C)Cc1cc(CC(C)C)cc(c1OCC(=O)NCCN(C)C)C2 | 4200 | 6 |  | 400 | 3100 | 1000 |  |  | 80 |  | inactive |  |  |  | 60 |  |
| CCCc1cc2c(OCC(=O)NCCN(C)C)c(c1)Cc1cc(CCC)cc(c1OCC(=O)NCCN(C)C)Cc1cc(CCC)cc(c1OCC(=O)NCCN(C)C)Cc1cc(OCC(=O)NCCN(C)C)cc(c1CCC)C2 |  | 50 |  | 800 | 2700 | 400 |  | inactive |  |  |  | inactive |  |  |  |  |
| CN(C)CCNC(=O)COc1c2cccc1Cc1cccc(c1OCC(=O)NCCN(C)C)Cc1cccc(c1OCC(=O)NCCN(C)C)Cc1cccc(c1OCC(=O)NCCN(C)C)C2 [OTX-008] |  | 3400 |  |  | > 5000 | 1500 | > 5000 | inactive |  |  |  |  | inactive |  |  |  |
| CN(C)CCNC(=O)COc1c2cccc1Cc1cccc(c1O)Cc1cccc(c1OCC(=O)NCCN(C)C)Cc1cccc(c1O)C2 |  | > 5000 | inactive | > 5000 | > 5000 |  |  | inactive |  |  |  |  |  |  |  |  |
| CC(C)(C)c1cc2c(OCC(=O)NCCCn3cncn3)c(c1)Cc1cc(C(C)(C)C)cc(c1OCC(=O)NCCCn1cncn1)Cc1cc(C(C)(C)C)cc(c1OCC(=O)NCCCn1cncn1)Cc1cc(C(C)(C)C)cc(c1OCC(=O)NCCCn1cncn1)C2 |  |  | inactive |  |  |  |  | inactive |  |  |  |  | inactive | inactive |  | inactive |
| CC(C)CCOc1c2cccc1Cc1cc(CCC(=O)O)cc(c1O)Cc1cccc(c1OCCC(C)C)Cc1cc(CCC(=O)O)cc(c1O)C2 |  | > 5000 | inactive |  | > 5000 |  |  | inactive |  |  |  |  | inactive |  |  |  |
| CC(C)(C)c1cc2c(OCCCCNC(=N)N)c(c1)Cc1cc(C(C)(C)C)cc(c1OCCCCNC(=N)N)Cc1cc(C(C)(C)C)cc(c1OCCCCNC(=N)N)Cc1cc(C(C)(C)C)cc(c1OCCCCNC(=N)N)C2 | 1500 | 40 |  | 600 | 700 | 1000 |  |  | 60 | 100 | inactive |  |  |  | 40 |  |
